Compounds with a hit are over-represented: about 2.3% of the library has one in this group of screens.
Diaphorase act – counter-screen for diaphorase-based assays: diaphorase activators and chemical reducers; Diaphorase/resazurin coupled assay, resorufin fluorescence, 16 min; hits give high values; 1 = vehicle wells, 0 = NADH-free wells; activation factor at 20 µM; hit rate 0.005% among 190,000; AID 1229;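 active means diaphorase activity raised at least twofold by the compound at 20 µM; inactive means activation factor below 2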
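Material: purified diaphorase enzyme from Clostridium kluyveri / Medium: HEPES pH 7.4 buffer with MgCl2 and Tween 20 / Schedule: enzyme reaction of 16 min at room temperature / Measured by: resorufin fluorescence, excitation 544 nm, emission 590 nm / Evaluation: rise in resorufin formation, marking diaphorase activation or chemical reduction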
G6PDH CS – inhibits Leuconostoc G6PDH, flagging false hits in G6PDH-based assays; Purified L. mesenteroides G6PDH, diaphorase/resazurin coupled fluorescence, 45 min; inhibition, % at 5 µM; hit rate 0.12% among 200,000; in the data active means inhibition above about 50%
FLuc inh counter – inhibits firefly luciferase, flagging false hits in luciferase inhibition screens. P08659. ATPLite firefly luciferase biochemical luminescence, 10 min. inhibition, % at 10 µM. hit rate 1.5% among 200,000;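 active means inhibition above about 50% when tested at 10 µM, limit read from the data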
Target sequence (P08659 whole entry, looked up): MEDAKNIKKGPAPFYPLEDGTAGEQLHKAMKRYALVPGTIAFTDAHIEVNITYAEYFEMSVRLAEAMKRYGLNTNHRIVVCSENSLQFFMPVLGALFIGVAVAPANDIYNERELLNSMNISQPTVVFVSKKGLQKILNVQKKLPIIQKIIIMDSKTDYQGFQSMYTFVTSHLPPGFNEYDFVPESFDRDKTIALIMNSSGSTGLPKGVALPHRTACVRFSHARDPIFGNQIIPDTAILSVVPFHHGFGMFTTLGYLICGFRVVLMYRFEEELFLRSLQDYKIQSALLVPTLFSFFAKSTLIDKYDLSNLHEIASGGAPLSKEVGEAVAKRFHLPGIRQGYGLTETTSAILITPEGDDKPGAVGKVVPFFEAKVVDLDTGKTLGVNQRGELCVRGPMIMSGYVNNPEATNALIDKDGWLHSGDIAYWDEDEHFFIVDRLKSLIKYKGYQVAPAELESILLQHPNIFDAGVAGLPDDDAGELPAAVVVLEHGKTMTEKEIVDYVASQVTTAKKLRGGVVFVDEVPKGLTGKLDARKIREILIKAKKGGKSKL
Diaph inh CS – diaphorase inhibition or chemical oxidation counter-screen | diaphorase resazurin-to-resorufin fluorescence, NADH, 16 min; bacterial (C. kluyveri) enzyme, not human | inhibition, % at 20 µM | hit rate 0.69% among 190,000 | AID 1217;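 active means primary screen inhibition at 20 µM above a set limit, cut at about 50% in these data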;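 further: plate controls were DMSO with full reaction for no effect and wells lacking NADH for full effect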
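Test system: Clostridium kluyveri diaphorase enzyme / Quantity: diaphorase at 0.14 U/mL in enzyme working solution / Incubation: 16-min room-temperature incubation before reading / Benchmarks: NADH-free wells as positive control, DMSO-only neutral wells / Signal: resorufin fluorescence 544/590 nm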
FLuc act counter – firefly luciferase counter-screen for stimulation assays; P08659; ATPlite luciferase biochemical, luminescence, 10 min; 0 = ATP-free wells, 1 = DMSO control; activation factor at 10 µM; 200,000 tested, under 10 active; AID 1027;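 active means luciferase activation factor, scaled between plate controls, of at least 2 with compound at 10 µM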
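Material: Luciferase/luciferin reagent mix; Doses: test compounds dosed from 2 mM stocks in 100% DMSO; Schedule: 10 min incubation after luciferase reagent addition, room temperature; Measured by: luminescence from luciferase reaction; Read-out: luminescence gain marking luciferase activators.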
Starred values were filed as active, the others as inactive; nt = not tested or not shown.

SMILES	Diaphorase act	G6PDH CS	FLuc inh counter	Diaph inh CS	FLuc act counter
Cc1ccc2c(c1)Cc1nc3ccccc3nc1-2	0.8	2	87*	24	0.1
CCOC(=O)C/C(C)=N/NC(=O)C1CC1(c1ccccc1)c1ccccc1 (configuration not stated)	0.9	-6	-5	13	1
O=C(Nc1ccc2nc(-c3ccccc3)[nH]c2c1)c1cccs1	0.9	5	35	14	0.7
CCCCc1ccc(NC(=O)c2cnccn2)cc1	0.9	8	76*	8	0.2
O=c1[nH]c2ccccc2c(O)c1O	0.3	15	-10	72*	1.1
O=C(O)Cc1ccc(NC(=O)c2ccc(NC(=O)c3ccco3)cc2)cc1	0.9	10	0	10	1
COC(=O)c1ccc(N/C=C\C(=O)c2ccc3c(c2)OCO3)cc1	1.1	21	16	-5	0.8
O=C1C(C=Nc2ccccc2)=C(O)c2ccccc21	0.9	8	86*	12	0.1
Oc1ccc(CN2CCc3ccccc3C2)c2cccnc12	0.5	-25	-7	48	1.1
CC(=O)Nc1cc(-c2ccc(Cl)cc2)[nH]n1	nt	18	9	nt	0.9
CC(C)CCN1CCN(CCCn2cccn2)CC1CCO (configuration not stated)	1	12	-4	2	1
CCC(=O)Nc1ccc(C(=O)CSc2nc3ccc(C)cc3[nH]2)cc1	0.9	-14	-5	14	1.1
Cc1ccc2[nH]c(=O)c(C(c3nnnn3CC3CCCO3)N3CCc4ccccc4C3)cc2c1 (configuration not stated)	0.4	11	-5	63*	1.1
O=C(Nc1nncs1)c1cc2c(s1)CCC2	0.8	-5	63*	18	0.4
Cc1cc2cc(C(c3nnnn3Cc3ccco3)N3CCc4ccccc4C3)c(=O)[nH]c2cc1C (configuration not stated)	0.4	11	-3	59*	1
O=C(C1=C[C@@H](c2ccc(Br)cc2)C[C@@H](OCCCCO)O1)N1CCN(Cc2ccccc2)CC1	0.7	11	-4	30	1
Cc1cc(N/N=C/c2ccc(Cl)cc2)nc(NCc2ccccc2)n1	0.9	-20	36	11	0.6
CCOC(=O)c1ccc(CC(=O)c2ccc(O)cc2O)o1	0.9	2	-5	13	1
CC(Oc1ccc(Cl)cc1Cl)c1ccn[nH]1 (configuration not stated)	0.8	5	-9	18	1.1
O=[N+]([O-])C1=CC=C2C(=NC3(CCCCC3)N2O)C1=NCCO	0.2	24	7	76*	0.9
O=C(c1cc(-c2ccc(Cl)cc2)on1)N1CCOCC1	0.9	-7	60*	13	0.4
Oc1c(Br)cc(Br)cc1C=Nc1ccc2c(c1)OCCO2	0.6	20	20	43	0.8
O=C1OCCC1Sc1nnc(-c2ccc3c(c2)OCO3)o1 (configuration not stated)	1	9	60*	0	0.4
O=C(O)CCCn1cc(NC(=O)c2ccc(Br)o2)cn1	1	3	-1	0	1
Oc1ccc2ccccc2c1/C=N/n1cnnc1	0.8	12	-2	21	1
SMILES	Diaphorase act	G6PDH CS	FLuc inh counter	Diaph inh CS	FLuc act counter
N#Cc1c(NCCN)nc(NCc2ccccc2)c2c1CCN(Cc1ccccc1)C2	1.1	8	2	-9	1
Cc1ccc(-c2nc3cccnc3s2)cc1NC(=O)C1c2ccccc2Oc2ccccc21	0.9	13	-1	13	1
Cc1cc2nc(-c3ccc(SCC(=O)NC(C)C)nc3)[nH]c2cc1C	0.9	5	51*	7	0.5
O=C(O)C1=C[C@@H](c2csc3ccccc23)C[C@@H](OCCCCO)O1	0.9	23	-10	15	1.1
Nc1ccc2nc(-c3ccc(Cl)cc3)[nH]c2c1	0.9	4	75*	10	0.2
Cc1ccc(NC2=C(N3CCCCC3)C(=O)c3ccccc3C2=O)cc1	0.9	56*	-2	12	1
CC(=O)c1ccc(-n2nncc2-c2ccc([N+](=O)[O-])cc2)cc1	1	7	-1	-2	1
COc1ccccc1N1CCN(Cc2cc(Br)c(O)c3ncccc23)CC1	0.4	19	-10	58*	1.1
Cc1cc(C)c[n+](C2=C([O-])c3ccccc3C(=O)/C2=N\S(=O)(=O)c2cccs2)c1	0.8	33	-5	22	1.1
C=CCSc1nnc(-c2ccc(Cl)cc2Cl)o1	1	8	59*	2	0.4
O=C(N/C(=C\c1ccc([N+](=O)[O-])cc1)C(=O)N1CCCCC1)c1ccccc1Br	1	2	-11	3	1.1
CC(=O)Nc1ccc2nc(-c3ccccc3)cn2c1	0.8	-6	70*	20	0.3
Cc1ccc(/C=N/NC(=O)c2c[nH]c3ccccc23)s1	1	7	26	3	0.7
COCc1cc(CN2CCCC2)c(O)c2ncccc12	0.6	43	-2	44	1
Clc1ccc(Nc2ncnc3c2cnn3-c2ccccc2)cc1	0.8	-42	-4	16	1
COC(=O)C(C(C)=O)C1=C/C(=N\S(=O)(=O)c2ccc(C)cc2)c2ccccc2C1=O (configuration not stated)	0.6	46	-6	38	1.1
Cc1ccc(NCc2nc3ccccc3n2C)cc1	1	-1	70*	4	0.3
CN(Cc1c(O)ccc2c1oc(=O)c1ccccc12)C1CCCCC1	0.1	8	-4	94*	1
CN1CCN(C(=O)C(C(=O)c2ccc(F)cc2)n2ccccc2=O)CC1 (configuration not stated)	1	14	-6	3	1.1
O=C(/C=C/c1ccc2c(c1)OCO2)Nc1nc(-c2ccc(F)cc2F)cs1	0.9	-3	-1	8	1
O=C(CSc1ccccc1[N+](=O)[O-])NC1CCS(=O)(=O)C1 (configuration not stated)	1	6	-2	-3	1
Cc1ccn2cc(-c3ccc(NC(=O)c4ccco4)cc3)nc2c1	1	-8	55*	0	0.4
O=C(N/N=C/c1ccc[nH]1)c1ccc([N+](=O)[O-])cc1	0.9	-11	46	8	0.5
COc1cccc(NC(=O)Nc2ccc3c(c2)nc(C)n3C)c1	1.1	4	92*	-7	0.1
CCCc1ccc(-c2cc(C(=O)Nc3ccc([N+](=O)[O-])cn3)c3ccccc3n2)cc1	0.9	-20	58*	10	0.4
Cc1ccc(NC(=S)NNc2ccc([N+](=O)[O-])cc2S(=O)(=O)Nc2ccccc2C(=O)O)cc1C	0.7	6	3	27	1
CCOC(=O)c1nn(-c2ccc(F)cc2)c(=O)c2c(N)scc12	0.7	51*	-5	32	1.1
CC(C)NC(=S)N/N=C/c1sc(N2CCCCC2)nc1-c1cccs1	0.8	8	53*	16	0.5

Source: PubChem BioAssay (Sanford-Burnham Center for Chemical Genomics)
